# Source: ChEMBL document CHEMBL5346888, “Insight into non-nucleoside triazole-based systems as viral polymerases inhibitors” (Eur J Med Chem, 2023)
# What was measured:
# [1] = molecular target: Hepatitis C virus NS5B RNA-dependent RNA polymerase (Hepatitis C virus, UniProt Q8JXU8); experiment: Inhibition of Hepatitis C virus NS5B polymerase; parameters: species or system Hepacivirus hominis
# CYP2D6 = CYP2D6 (Homo sapiens, UniProt P10635); experiment: Inhibition of CYP2D6 (unknown origin); type: ADME
# SARS-CoV-2 = experiment: Antiviral activity against SARS-CoV-2 infected in African green monkey Vero E6 cells assessed as inhibition of virus growth; type: functional, organism-based; conditions: Severe acute respiratory syndrome coronavirus 2, Vero C1008
# [2] = Selectivity index, ratio of CC50 for cytotoxicity against African green monkey Vero E6 cells assessed as reduction in cell viability to EC50 for antiviral activity against SARS-CoV-2 infected in African green monkey Vero E6 cells assessed as inhibition of virus growth; type: toxicity, cell-based, Vero C1008; conditions: read-out: Ratio CC50/EC50
# [3] = Cytotoxicity against human MT4 cells assessed as reduction in cell viability; type: toxicity, cell-based
# How it was run: (§1)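 MT-4 cells infected with wild-type HIV-1 IIIB, or with RES056 (K103N + Y181C double RT mutant) for the SI ratio line. Antiviral activity and cytotoxicity were both read by the tetrazolium (MTT) colorimetric method. […] SI was calculated as CC50/EC50.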
# [4] = Selectivity index, ratio of CC50 for cytotoxicity against human MT4 cells assessed as reduction in cell viability to EC50 for antiviral activity against wild type HIV-1 IIIB infected in human MT4 cells; type: toxicity, cell-based; conditions: read-out: Ratio CC50/EC50; how it was run: as §1
# [5] = system: Human immunodeficiency virus 1; experiment: Antiviral activity against HIV-1 harboring reverse transcriptase F227L/V106A double mutant infected in human MT4 cells assessed as reduction in virus-induced cytopathic effect; type: functional, organism-based; conditions: Human immunodeficiency virus 1, MT4
# [6] = system: Human immunodeficiency virus 1; experiment: Antiviral activity against HIV-1 harboring reverse transcriptase E138K mutant infected in human MT4 cells assessed as reduction in virus-induced cytopathic effect; type: functional, organism-based; conditions: Human immunodeficiency virus 1, MT4
# [7] = system: Human immunodeficiency virus 1; experiment: Antiviral activity against HIV-1 harboring reverse transcriptase Y181C mutant infected in human MT4 cells assessed as reduction in virus-induced cytopathic effect; type: functional, organism-based; conditions: Human immunodeficiency virus 1, MT4
# [8] = system: Human immunodeficiency virus 1; experiment: Antiviral activity against HIV-1 harboring reverse transcriptase K103N mutant infected in human MT4 cells assessed as reduction in virus-induced cytopathic effect; type: functional, organism-based; conditions: Human immunodeficiency virus 1, MT4
# [9] = system: Human immunodeficiency virus 1; experiment: Antiviral activity against HIV-1 harboring reverse transcriptase Y188L mutant infected in human MT4 cells assessed as reduction in virus-induced cytopathic effect; type: functional, organism-based; conditions: Human immunodeficiency virus 1, MT4
# [10] = system: Human immunodeficiency virus 1; experiment: Antiviral activity against wild type HIV-1 IIIB infected in human MT4 cells assessed as reduction in virus-induced cytopathicity by MTT assay; type: functional, organism-based; conditions: Human immunodeficiency virus 1, IIIB; how it was run: as §1
# [11] = molecular target: Hepatitis C virus NS5B RNA-dependent RNA polymerase (Hepatitis C virus) (UniProt Q8JXU8); experiment: Inhibition of Hepatitis C virus NS5B polymerase at 100 uM relative to control; conditions: Hepacivirus hominis
# [12] = system: Human immunodeficiency virus 1; experiment: Antiviral activity against HIV-1 harboring K103 N/Y181C double mutant infected in human HeLa cells assessed as reduction in viral growth; type: functional, organism-based; conditions: Human immunodeficiency virus 1, HeLa
# [13] = system: Human immunodeficiency virus 1; experiment: Antiviral activity against wild type HIV-1 infected in human HeLa cells assessed as reduction in viral growth; type: functional, organism-based; conditions: Human immunodeficiency virus 1, HeLa
# Hepatitis C virus = experiment: Antiviral activity against HCV assessed as reduction in viral growth; type: functional, organism-based, Hepacivirus hominis
# [14] = system: Human immunodeficiency virus 1; experiment: Antiviral activity against wild type HIV-1 infected in human HeLa cells assessed as reduction in viral growth incubated for 48 hrs by bright-glo luciferase assay; type: functional, organism-based; conditions: Human immunodeficiency virus 1, HeLa
# [15] = Cytotoxicity against human HeLa cells assessed as reduction in cell viability incubated for 48 hrs by cellTiter-glo assay; type: toxicity, cell-based
# [16] = system: Human immunodeficiency virus 1; experiment: Antiviral activity against HIV-1 harboring K103N/Y181C double mutant infected in human HeLa cells assessed as reduction in viral growth incubated for 48 hrs by bright-glo luciferase assay; type: functional, organism-based; conditions: Human immunodeficiency virus 1, HeLa
# [17] = Selectivity index, ratio of CC50 for cytotoxicity against human MT4 cells assessed as reduction in cell viability to EC50 for antiviral activity against HIV-1 RES056 infected in human MT4 cells; type: toxicity, cell-based; conditions: read-out: Ratio CC50/EC50; how it was run: as §1
# [18] = Cytotoxicity against dog MDCK cells assessed as reduction in cell viability; type: toxicity, cell-based, Canis lupus familiaris
# Human orthopneumovirus = experiment: Antiviral activity against RSV A infected in human HEp-2 cells assessed as inhibition of virus-induced cytopathogenic effect; type: functional, organism-based; conditions: human respiratory syncytial virus
# [19] = Antiviral activity against RSV B infected in human HEp-2 cells assessed as inhibition of virus-induced cytopathogenic effect; type: functional, cell-based; conditions: human respiratory syncytial virus
# Huh-7 = experiment: Anticancer activity against human Huh-7 cells measured after 72 hrs; type: functional, cell-based; conditions: Huh-7, 72 h
# [20] = Cytotoxicity against dog MDCK cells assessed as reduction in cell viability by MTT assay; type: toxicity, cell-based, Canis lupus familiaris
# [21] = Selectivity index, ratio of CC50 for cytotoxicity against dog MDCK cells assessed as reduction in cell viability by MTT assay to EC50 for antiviral activity against influenza A H1N1 infected in MDCK cells assessed as reduction in viral replication by plaque reduction assay; type: toxicity, cell-based; conditions: read-out: Ratio CC50/EC50
# Influenza A virus [22] = experiment: Antiviral activity against Influenza A virus H9N2 infected in MDCK cells assessed as inhibition of viral replication; type: functional, organism-based
# Influenza A virus [23] = experiment: Antiviral activity against influenza A H1N1 infected in MDCK cells assessed as reduction in viral replication by plaque reduction assay; type: functional, organism-based
# [24] = Selectivity index, ratio of CC50 for cytotoxicty against human Huh-7 cells to EC50 for antiviral activity against HCV infected in human Huh-7 cells assessed as reduction in viral infection; type: toxicity, cell-based; conditions: read-out: Ratio CC50/EC50
# Chain of Hepatitis C virus NS5B RNA-dependent RNA polymerase (Q8JXU8 whole entry): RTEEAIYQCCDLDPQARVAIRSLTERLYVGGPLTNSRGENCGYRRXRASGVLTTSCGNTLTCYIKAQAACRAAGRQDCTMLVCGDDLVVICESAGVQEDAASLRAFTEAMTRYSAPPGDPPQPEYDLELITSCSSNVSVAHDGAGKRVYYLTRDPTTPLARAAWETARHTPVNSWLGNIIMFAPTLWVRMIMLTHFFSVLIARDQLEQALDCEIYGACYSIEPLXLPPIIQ
# Chain of Hepatitis C virus NS5B RNA-dependent RNA polymerase (Hepatitis C virus) (Q8JXU8 as listed by the source): as the sequence (Q8JXU8 whole entry) above
# Chain of CYP2D6 (P10635 whole entry): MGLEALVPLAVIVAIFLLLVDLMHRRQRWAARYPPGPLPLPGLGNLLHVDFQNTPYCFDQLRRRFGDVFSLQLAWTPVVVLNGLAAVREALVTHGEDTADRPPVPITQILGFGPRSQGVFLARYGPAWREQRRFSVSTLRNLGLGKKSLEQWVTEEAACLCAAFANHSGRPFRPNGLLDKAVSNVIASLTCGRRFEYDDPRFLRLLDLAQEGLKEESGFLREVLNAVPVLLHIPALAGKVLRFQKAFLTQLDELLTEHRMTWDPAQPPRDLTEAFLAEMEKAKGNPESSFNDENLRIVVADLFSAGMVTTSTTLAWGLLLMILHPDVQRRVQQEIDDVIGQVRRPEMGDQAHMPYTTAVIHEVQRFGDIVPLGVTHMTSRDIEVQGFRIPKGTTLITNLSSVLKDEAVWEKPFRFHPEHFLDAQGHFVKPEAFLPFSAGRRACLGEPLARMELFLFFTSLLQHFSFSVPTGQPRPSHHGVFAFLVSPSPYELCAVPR
smiles,measurement,setting,value
Cc1cc(C)n2nc(CC3=C(O)CC(CCc4ccc(C(C)(C)O)c(F)c4)(C4CCCC4)OC3=O)nc2n1 (stereo unspecified),IC50,[1],140 nM
same,IC50,CYP2D6,> 6000 nM
COc1ccc(-n2cc(COC(=O)c3cnccn3)nn2)cc1,IC50,SARS-CoV-2,120 nM
same,selectivity ratio,[2],3.2
Cc1ccnc2c1NC(=O)c1cccnc1N2C1CC1 [NEVIRAPINE],CC50,[3],> 15000 nM
CC(C)Nc1cccnc1N1CCN(C(=O)c2cc3cc(NS(C)(=O)=O)ccc3[nH]2)CC1 [DELAVIRDINE],selectivity ratio,[4],733
same,EC50,[5],2270 nM
same,EC50,[6],51 nM
same,EC50,[7],2460 nM
same,EC50,[8],3000 nM
same,EC50,[9],840 nM
same,EC50,[10],38 nM
C=CCn1c(CC2(CC)OCCc3c2[nH]c2c(CC)cccc32)n[nH]c1=S (stereo unspecified),IC50,[1],40300 nM
same,inhibition,[11],58.2%
Cc1ccc(NC(=O)CSc2nnc(C)n2-c2ccccc2)c(Br)c1,EC50,[12],1300 nM
same,EC50,[13],100 nM
CCC(C#N)(CC)c1ccc(CCC2(C3CCCC3)CC(O)=C(Cc3nc4nc(C)cc(C)n4n3)C(=O)O2)cc1F (stereo unspecified),IC50,[1],5 nM
same,IC50,CYP2D6,> 6000 nM
Cc1cc(C)n2nc(CC3=C(O)CC(CCc4ccc(C(C)(C)C#N)c(F)c4)(C4CCCC4)OC3=O)nc2n1 (stereo unspecified),IC50,[1],3 nM
same,EC50,Hepatitis C virus,15 nM
NC(=O)c1nc(F)cnc1O,IC50,SARS-CoV-2,1380 nM
same,selectivity ratio,[2],3.8
NS(=O)(=O)c1ccc(NC(=O)CSc2nnc(Br)n2-c2ccc(C3CC3)c3ccccc23)c(Cl)c1,EC50,[14],0.14 nM
same,CC50 at 48 h,[15],≥ 3000 nM
same,EC50,[16],0.23 nM
COc1ccccc1-n1cc(COC(=O)c2cnccn2)nn1,IC50,SARS-CoV-2,1080 nM
same,selectivity ratio,[2],2.1
CCc1cc(CC[C@]2(C3CCCC3)CC(O)=C(Cc3nc4nc(C)cc(C)n4n3)C(=O)O2)cc(CC)n1 [FILIBUVIR],IC50,[1],7 nM
CCCCn1c(CC2(CC)OCCc3c2[nH]c2c(CC)cccc32)n[nH]c1=S (stereo unspecified),IC50,[1],25400 nM
same,inhibition,[11],72.3%
Cc1cc(C)c(Oc2cc(Nc3ccc(C#N)cc3)ncc2C(=O)NCc2cn(CC(=O)N3CCCC3)nn2)c(C)c1,selectivity ratio,[4],2100
same,selectivity ratio,[17],41
same,EC50,[10],20 nM
COc1ccc(C(=O)Nc2nc3n(n2)C(c2ccccc2)C=C(C)N3)cc1 (stereo unspecified),CC50,[18],> 250000 nM
COc1cc(-c2noc(-c3nnn(-c4ccccc4Cl)c3C)n2)cc(OC)c1OC,EC50,Human orthopneumovirus,1000 nM
same,EC50,[19],1000 nM
O=C(OCc1cn(-c2ccccc2Cl)nn1)c1cnccn1,IC50,SARS-CoV-2,952 nM
same,selectivity ratio,[2],3.7
CCc1cccc2c3c([nH]c12)C(CC)(Cc1n[nH]c(=S)n1CC)OCC3 (stereo unspecified),IC50,[1],21600 nM
same,inhibition,[11],74.6%
CCc1cccc2c3c([nH]c12)C(CC)(Cc1n[nH]c(=S)n1C1CCCCC1)OCC3 (stereo unspecified),inhibition,[11],45.6%
CCc1cccc2c3c([nH]c12)C(CC)(Cc1n[nH]c(=S)n1C)OCC3 (stereo unspecified),EC50,Huh-7,4290 nM
same,IC50,[1],14800 nM
same,inhibition,[11],78.9%
O=C(OCc1cn(-c2ccc(F)cc2)nn1)c1cnccn1,IC50,SARS-CoV-2,12200 nM
same,selectivity ratio,[2],0.3
CCc1cccc2c3c([nH]c12)C(CC)(Cc1n[nH]c(=S)n1-c1ccccc1)OCC3 (stereo unspecified),inhibition,[11],49.5%
CCc1c(C)nc2nnc(-c3ccccc3Cl)n2c1O,CC50,[20],125000 nM
same,selectivity ratio,[21],227
same,EC50,Influenza A virus [22],90 nM
same,EC50,Influenza A virus [23],550 nM
Cc1cc(C)c(Oc2cc(Nc3ccc(C#N)cc3)ncc2C(=O)NCc2cn(CC(=O)N3CCOCC3)nn2)c(C)c1,selectivity ratio,[4],9280
same,selectivity ratio,[17],12
same,EC50,[10],20 nM
Cc1cc(C)c(Oc2cc(Nc3ccc(C#N)cc3)ncc2C(=O)NCc2cn(CCC#N)nn2)c(C)c1,selectivity ratio,[4],2040
same,selectivity ratio,[17],17
CCCn1c(CC2(CC)OCCc3c2[nH]c2c(CC)cccc32)n[nH]c1=S (stereo unspecified),IC50,[1],26000 nM
same,inhibition,[11],69%
O=C(OCc1cn(-c2ccc(Cl)cc2)nn1)c1cnccn1,IC50,SARS-CoV-2,1150 nM
same,selectivity ratio,[2],1.7
O=C(OCc1cn(-c2ccc([N+](=O)[O-])cc2)nn1)c1cnccn1,IC50,SARS-CoV-2,477 nM
same,selectivity ratio,[2],10.3
CCc1cc(CCC2(C3CCCC3)CC(O)=C(Cc3nc4nc(C)cc(C)n4n3)C(=O)O2)cc(CC)n1 (stereo unspecified),IC50,[1],16 nM
O=C(CC(=O)c1nnc[nH]1)c1ccc(OCc2ccc(F)cc2)cc1,selectivity ratio,[24],> 128
CCc1cccc2c3c([nH]c12)C(CC)(Cc1n[nH]c(=S)n1Cc1ccccc1)OCC3 (stereo unspecified),inhibition,[11],3.78%
CCc1cc(CC[C@@]2(C3CCCC3)CC(O)=C(Cc3nc4nc(C)cc(C)n4n3)C(=O)O2)cc(CC)n1,IC50,[1],12 nM
